Test results published in ChEMBL document CHEMBL1130129, “Immunologically specific activation of a cephalosporin derivative of mitomycin C by monoclonal antibody beta-lactamase conjugates” (J Med Chem, 1997).

Key:
[1] = substrate: CO[C@@]12[C@H](COC(N)=O)C3=C(C(=O)C(C)=C(NCC4=C(C(=O)O)N5C(=O)[C@@H](NC(=O)CCCC(=O)O)[C@H]5SC4)C3=O)N1C[C@@H]1N[C@@H]12; test: (§1) Determination of kinetic constant (Km) for hydrolysis by beta-lactamase from Enterobacter cloacae 99
In short: (§2)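 Purified E. cloacae β-lactamase (0.1 µg/mL) added to prodrug in PBS pH 7.2 containing 12.5 µg/mL bovine serum albumin, 23 °C; β-lactam hydrolysis followed by loss of absorbance at 260 nm. Initial velocities taken from linear portions of absorbance-time plots and used to derive kinetic constants.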

[2] = substrate: CO[C@@]12[C@H](COC(N)=O)C3=C(C(=O)C(C)=C(NCC4=C(C(=O)O)N5C(=O)[C@@H](NC(=O)Cc6ccccc6)[C@H]5SC4)C3=O)N1C[C@@H]1N[C@@H]12; test: as §1; in short: as §2
[3] = substrate: O=C(Cc1ccccc1)N[C@@H]1C(=O)N2C(C(=O)O)=C(COC(=O)Nc3ccc(N(CCCl)CCCl)cc3)CS[C@H]12; test: as §1; in short: as §2
[4] = substrate: O=C(O)CCCC(=O)N[C@@H]1C(=O)N2C(C(=O)O)=C(COC(=O)Nc3ccc(N(CCCl)CCCl)cc3)CS[C@H]12; test: as §1; in short: as §2

B1: Beta-lactamase (Enterobacter cloacae), P05364 (protein)
chain: MMRKSLCCALLLGISCSALATPVSEKQLAEVVANTITPLMKAQSVPGMAVAVIYQGKPHYYTFGKADIAANKPVTPQTLFELGSISKTFTGVLGGDAIARGEISLDDAVTRYWPQLTGKQWQGIRMLDLATYTAGGLPLQVPDEVTDNASLLRFYQNWQPQWKPGTTRLYANASIGLFGALAVKPSGMPYEQAMTTRVLKPLKLDHTWINVPKAEEAHYAWGYRDGKAVRVSPGMLDAQAYGVKTNVQDMANWVMANMAPENVADASLKQGIALAQSRYWRIGSMYQGLGWEMLNWPVEANTVVEGSDSKVALAPLPVAEVNPPAPPVKASWVHKTGSTGGFGSYVAFIPEKQIGIVMLANTSYPNPARVEAAYHILEALQ
Km [1]: 119 µM
Km [2]: 48.9 µM
Km [3]: 7 µM
Km [4]: 43.2 µM
